Assay results from article PMC4714923 (Biochemistry, 2015).

Tests used:
[1] = target: T1, CHIP (Homo sapiens, UniProt Q9UNE7); test: FP binding of C-terminal Hsp70/90 tracers to CHIP; details: pH 7.4, full-length CHIP
T1 sequence (Q9UNE7 1-303): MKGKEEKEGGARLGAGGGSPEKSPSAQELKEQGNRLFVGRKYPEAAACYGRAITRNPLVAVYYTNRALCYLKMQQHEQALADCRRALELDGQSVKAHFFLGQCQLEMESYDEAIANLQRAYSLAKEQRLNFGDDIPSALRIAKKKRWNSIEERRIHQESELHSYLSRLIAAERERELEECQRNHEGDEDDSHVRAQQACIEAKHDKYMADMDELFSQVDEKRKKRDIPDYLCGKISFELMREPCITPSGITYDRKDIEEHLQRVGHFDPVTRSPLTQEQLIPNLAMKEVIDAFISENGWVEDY

[2] = target: Hop (Homo sapiens, UniProt P31948); test: FP binding of C-terminal Hsp70/90 tracers to Hop
Outline: (§1)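 Full-length human protein, made in E. coli BL21(DE3) and Ni-NTA purified (DnaJC7 kept its His-tag; Hop and FKBP52 were TEV-cleaved and gel-filtered). Twofold dilutions (0–125 μM final) with 20 nM N-terminal 5-Fam-aminohexanoyl C-terminal Hsp70/90 peptide in 50 mM HEPES, 75 mM NaCl, 0.001% Triton X-100, pH 7.4. 30 min at RT, dark. FP (ex 485/em 530 nm) isotherms. ≥2 runs in triplicate, mean ± SEM.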

[3] = target: T2, DnaJC7 (Homo sapiens, UniProt Q99615); test: FP binding of C-terminal Hsp70/90 tracers to DnaJC7; details: pH 7.4, full-length DnaJC7
T2 sequence (Q99615 1-494): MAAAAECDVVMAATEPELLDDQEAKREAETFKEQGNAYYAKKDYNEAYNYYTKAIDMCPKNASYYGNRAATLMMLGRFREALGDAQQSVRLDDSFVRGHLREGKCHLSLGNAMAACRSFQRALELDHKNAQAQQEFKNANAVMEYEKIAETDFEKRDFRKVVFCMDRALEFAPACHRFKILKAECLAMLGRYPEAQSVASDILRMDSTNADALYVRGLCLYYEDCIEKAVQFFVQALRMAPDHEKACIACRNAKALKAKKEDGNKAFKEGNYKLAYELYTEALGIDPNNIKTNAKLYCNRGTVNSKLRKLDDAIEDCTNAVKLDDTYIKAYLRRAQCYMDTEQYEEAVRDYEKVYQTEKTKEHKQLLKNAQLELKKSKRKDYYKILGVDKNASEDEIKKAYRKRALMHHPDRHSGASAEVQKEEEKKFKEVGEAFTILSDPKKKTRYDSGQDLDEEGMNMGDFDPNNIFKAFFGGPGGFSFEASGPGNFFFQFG
Outline: as §1

[4] = target: T3, FKBP51 (Homo sapiens, UniProt Q13451); test: FP binding of C-terminal Hsp70/90 tracers to FKBP51; details: pH 7.4, full-length FKBP51
T3 sequence (Q13451 1-457): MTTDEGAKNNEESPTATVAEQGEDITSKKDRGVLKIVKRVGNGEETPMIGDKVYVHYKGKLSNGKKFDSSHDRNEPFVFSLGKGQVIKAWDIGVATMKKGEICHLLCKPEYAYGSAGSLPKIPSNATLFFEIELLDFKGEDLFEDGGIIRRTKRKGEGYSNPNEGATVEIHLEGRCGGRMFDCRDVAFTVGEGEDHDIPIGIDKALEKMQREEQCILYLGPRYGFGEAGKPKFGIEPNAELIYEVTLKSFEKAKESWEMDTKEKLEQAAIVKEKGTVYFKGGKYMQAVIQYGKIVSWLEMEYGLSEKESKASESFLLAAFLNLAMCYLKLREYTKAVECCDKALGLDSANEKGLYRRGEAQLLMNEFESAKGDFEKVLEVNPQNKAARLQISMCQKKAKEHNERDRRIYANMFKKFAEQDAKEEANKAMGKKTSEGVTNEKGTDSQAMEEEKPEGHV

[5] = target: T4, FKBP52 (Homo sapiens, UniProt Q02790); test: FP binding of C-terminal Hsp70/90 tracers to FKBP52; details: pH 7.4, full-length FKBP52
T4 sequence (Q02790 1-459): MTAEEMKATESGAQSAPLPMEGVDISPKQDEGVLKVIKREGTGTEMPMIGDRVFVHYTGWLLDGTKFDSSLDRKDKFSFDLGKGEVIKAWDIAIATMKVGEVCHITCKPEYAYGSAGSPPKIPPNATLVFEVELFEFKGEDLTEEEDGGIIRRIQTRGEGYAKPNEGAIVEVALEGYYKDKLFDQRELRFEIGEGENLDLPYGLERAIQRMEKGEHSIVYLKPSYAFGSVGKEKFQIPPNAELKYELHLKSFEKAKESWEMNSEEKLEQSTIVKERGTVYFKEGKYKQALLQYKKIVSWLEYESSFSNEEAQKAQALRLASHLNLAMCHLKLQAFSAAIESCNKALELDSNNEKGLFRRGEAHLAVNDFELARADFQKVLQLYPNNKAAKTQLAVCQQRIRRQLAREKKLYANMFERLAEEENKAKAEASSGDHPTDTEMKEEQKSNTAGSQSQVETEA
Outline: as §1

Sequence of Hop (P31948 whole entry): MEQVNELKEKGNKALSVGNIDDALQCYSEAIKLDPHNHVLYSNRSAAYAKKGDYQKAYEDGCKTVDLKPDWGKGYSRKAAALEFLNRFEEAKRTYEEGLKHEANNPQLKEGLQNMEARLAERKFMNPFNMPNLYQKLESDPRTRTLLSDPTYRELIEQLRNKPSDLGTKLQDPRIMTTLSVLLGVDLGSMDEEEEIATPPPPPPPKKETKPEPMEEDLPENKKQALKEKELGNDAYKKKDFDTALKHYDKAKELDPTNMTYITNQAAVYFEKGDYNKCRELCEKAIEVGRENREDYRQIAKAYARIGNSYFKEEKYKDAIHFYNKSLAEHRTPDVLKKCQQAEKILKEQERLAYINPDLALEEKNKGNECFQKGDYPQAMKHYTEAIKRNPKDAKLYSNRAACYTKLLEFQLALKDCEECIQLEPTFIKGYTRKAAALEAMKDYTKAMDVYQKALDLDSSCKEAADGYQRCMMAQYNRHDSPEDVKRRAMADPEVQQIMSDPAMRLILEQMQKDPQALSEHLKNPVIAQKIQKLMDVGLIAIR

decrease in affinity versus wt tracer [1]	enhanced binding versus wt tracer ([2]; pH 7.4, pseudophosphorylated tracer)	binding to DnaJC7 (in words) [3]	binding to FKBP51 (in words) [4]	binding to FKBP52 (in words) [5]	binding to CHIP (in words) [1]	binding to Hop (in words) ([2]; pH 7.4, full-length Hop)	Substance
more than 8 fold	~ 2 fold	unaffected	unaffected	unaffected			Fam-DDTERMEEVD
		no affinity	no affinity	no affinity	no affinity	no affinity	Fam-DVEEM
